The source made the active and inactive calls. No cut-off for these calls is given here.
Columns and labels:
[1] = Cytotoxicity against African green monkey Vero cells after 72 hrs by MTT assay; format: cell-based; conditions: chlorocebus sabaeus
In short: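 Monkey kidney Vero cells were exposed to compounds for 72 h. Viable cells were detected with MTT, and CC₅₀ was estimated by the Huber & Koella method. Values are the mean of two independent experiments.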

Syrian golden hamster = experiment: Toxicity in golden hamster at 50 mg/kg, ip; format: organism-based, Mesocricetus auratus; design: dose 50 mg/kg, route intraperitoneal; conditions: in vivo
Leishmania donovani [2] = experiment: Antileishmanial activity against Leishmania donovani infected in golden hamster assessed as inhibition of parasite multiplication at 50 mg/kg, ip for 5 days measured after 7 days by Giemsa staining-based assay; format: functional; conditions: for inhibition in vivo at 50 mg/kg: route intraperitoneal
In short: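 Hamsters infected with L. donovani received test compounds at 50 mg/kg/day ip for 5 days, starting after the infection was established. Parasite burden was determined by Giemsa staining. Efficacy was expressed as percent inhibition, comparing treated animals, untreated animals and the initial count in treated animals.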

[3] = (§1) Selectivity index, ratio of CC50 for African green monkey Vero cells to IC50 for Leishmania donovani amastigotes; format: functional
In short: (§2)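 Calculated as CC₅₀ on Vero cells divided by IC₅₀ on L. donovani intramacrophage amastigotes. Both values come from 72 h assays: MTT for Vero cells and a luciferase reporter for amastigotes.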

Leishmania donovani [4] = experiment: Antileishmanial activity against Leishmania donovani amastigotes infected in mouse J774A1 cells after 72 hrs by luciferase reporter gene assay; format: functional, organism-based; conditions: J774.A1, 72 h
In short: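 Macrophage cells were seeded at 4 × 10³ per well, held 24 h in a CO₂ incubator, and then infected with 4 × 10⁴ promastigotes, which transform into intracellular amastigotes. Compounds were added at 0.62–40 and incubated 72 h. Read-out was luminescence after Steady-Glo addition, with inhibition derived against untreated controls. IC₅₀ is the mean of two independent experiments.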

Leishmania donovani [5] = experiment: Antileishmanial activity against Leishmania donovani infected in golden hamster assessed as inhibition of parasite multiplication at 40 mg/kg, ip for 5 days measured after 7 days by Giemsa staining-based assay; format: functional, organism-based; design: dose 40 mg/kg
In short: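 Reference-drug arm in the L. donovani-infected hamster model, dosed at 40 mg/kg ip daily for 5 days. After the infection was established, parasite burden was assessed by Giemsa staining. Percent inhibition came from comparing treated with untreated animals and with the initial count in treated animals.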

Vero = experiment: as §1; format: functional; in short: as §2
[6] = Cytotoxicity against mouse J774A1 cells after 72 hrs; format: cell-based; conditions: j774.a1, 72 h
Leishmania donovani [7] = experiment: Antileishmanial activity against Leishmania donovani infected in golden hamster assessed as inhibition of parasite multiplication at 30 mg/kg, po for 5 days measured after 7 days by Giemsa staining-based assay; format: functional

| IC50 (Leishmania donovani [4]) | Molecule | CC50 at 72 h [1] | Activity (Syrian golden hamster) | inhibition in vivo at 50 mg/kg (Leishmania donovani [2]) | Ratio CC50/IC50 [3] | inhibition (Leishmania donovani [5]) | Ratio CC50/IC50 (Vero) | Activity [6] | inhibition in vivo at 30 mg/kg (Leishmania donovani [7]) | inhibition (Leishmania donovani [2]) |
| --- | --- | --- | --- | --- | --- | --- | --- | --- | --- | --- |
| 0.5 µM | COc1ccc(Nc2cc(/C=C/c3ccc(OCc4ccccc4)cc3)nc(N)n2)cc1 | 57.8 µM | Non-toxic | 78.1% | 116 |  |  |  |  |  |
| 2 µM | COc1ccc(/C=C/c2cc(SC)nc(N)n2)cc1OC | 125 µM | Non-toxic | 47.1% | 62 |  |  |  |  |  |
|  | CSc1cc(/C=C/c2ccc(O)cc2)nc(N)n1 |  | Non-toxic |  |  |  |  |  |  |  |
|  | COc1cc(/C=C/c2cc(SC)nc(N)n2)ccc1O |  | Non-toxic |  |  |  |  |  |  |  |
|  | Sodium stibogluconate |  |  |  |  | 88.5% | > 7 |  |  |  |
| 6.3 µM | CSc1cc(/C=C/c2ccc(OS(=O)(=O)[O-])cc2)nc(N)n1.[Na+] | 301 µM | Non-toxic | 55.1% | 48 |  |  |  |  |  |
| 9.1 µM | COc1ccc(/C=C/c2cc(SC)nc(N)n2)cc1 | 250 µM | Non-toxic | 54.4% | 27 |  |  |  |  |  |
| 3.6 µM | CSc1cc(/C=C/c2ccc(OC3CCCCO3)cc2)nc(N)n1 (stereo not given) | 122 µM | Non-toxic | 54.4% | 34 |  |  |  |  |  |
| 2.7 µM | COc1ccc(Nc2cc(/C=C/c3ccc(OC4CCCCO4)cc3)nc(N)n2)cc1 (stereo not given) | 345 µM | Non-toxic | 78.2% | 128 |  |  |  |  |  |
| 2 µM | CSc1cc(/C=C/c2ccc(OCc3ccccc3)cc2)nc(N)n1 | 376 µM | Non-toxic | 88.4% | 188 |  |  | Non-toxic |  |  |
|  | CCCCCCCCCCCCCCCCOP(=O)([O-])OCC[N+](C)(C)C [MILTEFOSINE] |  |  |  | 4 |  |  |  | 98.1% |  |
| > 40 µM | COc1cc(/C=C/c2cc(SC)nc(N)n2)cc(OC)c1OC |  | Non-toxic |  |  |  |  |  |  | inactive |
| 12.9 µM | CCOc1cc(/C=C/c2cc(SC)nc(N)n2)ccc1OC1CCCCO1 (stereo not given) | 248 µM | Non-toxic | 33.5% | 19 |  |  |  |  |  |
